In ChEMBL document CHEMBL5226368, “1H NMR-Based Biochemometric Analysis of Morus alba Extracts toward a Multipotent Herbal Anti-Infective” (J Nat Prod, 2023):
≈ marks a conversion by molar mass, not a printed value. Calls of active or inactive are those of the source. No cut-off for these calls is given here.

How the values were obtained:
[1] = test system: Staphylococcus aureus; assay: Antibacterial activity against Staphylococcus aureus ATCC43000 assessed as inhibition of bacterial growth incubated for 24 hrs by broth microdilution assay; type: functional
How it was run: (§1)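 Broth microdilution on S. aureus in brain-heart-infusion broth. Double-concentrated half-log dilutions (duplicates) mixed with an equal volume of bacterial suspension at 2×10^5 CFU/mL. Incubated 24 h at 37 °C, 5% CO2. MIC read as the lowest concentration with no visible growth. Reported as mean MIC of three assays. Ampicillin and rifampicin served as references.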

[2] = test system: Staphylococcus aureus; assay: Antibacterial activity against Staphylococcus aureus ATCC25923 assessed as inhibition of bacterial growth incubated for 24 hrs by broth microdilution assay; type: functional; how it was run: as §1
[3] = test system: Streptococcus pneumoniae; assay: Antibacterial activity against Streptococcus pneumoniae DSM20566 assessed as inhibition of bacterial growth incubated for 24 hrs by broth microdilution assay; type: functional
How it was run: (§2)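 S. pneumoniae was tested by broth microdilution in Todd Hewitt broth with yeast extract. Double-concentrated half-log dilutions (duplicates) were combined 1:1 by volume with inoculum at 2×10^5 CFU/mL, then held 24 h at 37 °C under 5% CO2. MIC was the lowest concentration without visible growth, averaged over three assays. Ampicillin and rifampicin served as references.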

[4] = test system: Streptococcus pneumoniae; assay: Antibacterial activity against Streptococcus pneumoniae D39 assessed as inhibition of bacterial growth incubated for 24 hrs by broth microdilution assay; type: functional; how it was run: as §2
[5] = test system: Calu-3; assay: Cytotoxicity against human Calu-3 cells assessed as reduction in cell viability incubated for 72 hrs by WST-8 assay; type: toxicity, cell-based; conditions: calu-3, 72 h
How it was run: (§3)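 Confluent monolayers in serum-free medium with 0.2 μg/mL trypsin were exposed to six half-log concentrations (maximum 100 μM) for 72 h at 37 °C. WST-8 was added for 2 h and OD read at 450 vs 620 nm (NADH activity). After PBS washes, crystal violet staining was used for viability. At least three assays were run.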

[6] = test system: A549; assay: Cytotoxicity against human A549 cells assessed as reduction in cell viability incubated for 72 hrs by WST-8 assay; type: toxicity, cell-based; conditions: a549, 72 h; how it was run: as §3
[7] = test system: Influenza A virus; assay: Antiviral activity against Influenza A virus; type: functional, organism-based

Row | Compound | MIC [1] [µM] | MIC [2] [µM] | MIC [3] [µM] | MIC [4] [µM] | Activity [5] | Activity [6] | Activity [7]
1 | CO[C@H]1/C=C/O[C@@]2(C)Oc3c(C)c(O)c4c(O)c(c(/C=N/N5CCN(C)CC5)c(O)c4c3C2=O)NC(=O)/C(C)=C\C=C\[C@H](C)[C@H](O)[C@@H](C)[C@@H](O)[C@@H](C)[C@H](OC(C)=O)[C@@H]1C [RIFAMPIN] | 15.4 (≈ 12.7 µg/mL) | 1 (≈ 0.823 µg/mL) | 0.02 (≈ 0.0165 µg/mL) | – | – | – | –
2 | CC(C)=CC[C@]12Oc3cc(O)c([C@H]4C=C(C)C[C@H](c5ccc(O)cc5O)[C@H]4C(=O)c4ccc(O)cc4O)c(O)c3C(=O)[C@@]1(O)Oc1cc(O)ccc12 [SANGGENON C] | 3.16 (≈ 2.24 µg/mL) | 3.16 (≈ 2.24 µg/mL) | 2.08 (≈ 1.47 µg/mL) | 1.72 (≈ 1.22 µg/mL) | Non-Toxic | Non-Toxic | –
3 | CC(C)=CCCC1=C[C@H](c2c(O)cc3c(c2O)C(=O)C[C@@H](c2ccc(O)cc2O)O3)[C@@H](C(=O)c2ccc(O)cc2O)[C@H](c2ccc(O)cc2O)C1 | 10 (≈ 6.95 µg/mL) | 10 (≈ 6.95 µg/mL) | 3.16 (≈ 2.2 µg/mL) | 3.16 (≈ 2.2 µg/mL) | Non-Toxic | Non-Toxic | –
4 | CC1(C)S[C@@H]2[C@H](NC(=O)[C@H](N)c3ccccc3)C(=O)N2[C@H]1C(=O)O [AMPICILLIN] | – | – | – | 0.02 (≈ 0.00699 µg/mL) | – | – | –
5 | CC(C)=CCC12Oc3cc(O)c(C4C=C(C)CC(c5ccc(O)cc5O)C4C(=O)c4ccc(O)cc4O)c(O)c3C(=O)C1(O)Oc1cc(O)ccc12 (stereo not drawn) | 10 (≈ 7.09 µg/mL) | 10 (≈ 7.09 µg/mL) | 3.16 (≈ 2.24 µg/mL) | 3.16 (≈ 2.24 µg/mL) | Non-Toxic | Non-Toxic | inactive
